Compounds with a hit are over-represented: about 1.9% of the library has one in this group of screens.
Tb MetRS inh: blocks T. brucei methionyl-tRNA synthetase activity; purified T. brucei MetRS, ATP depletion, Kinase-Glo luminescence; inhibition, % at 11.9 µM; 360,000 tested, 0.4% active; AID 624268;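 active = inhibition above a per-plate cutoff of the control wells' mean inhibition plus 3 SD, cut at about 5.5% in these data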
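Assay system: T. brucei methionyl-tRNA synthetase, purified | Medium: HEPES buffer with MgCl2, KCl, DTT, spermine, BSA, pyrophosphatase | Compound: 11.9 µM single point | Incubation: 15 min enzyme-compound preincubation, 2 h reaction, 10 min detection, 25 °C | Measured by: Kinase-Glo luciferase luminescence reporting remaining unconsumed ATP | Measure: % inhibition normalized to control-well medians | Replication: Singlicate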
DAGLB inhibitor: blocks human DAGLB lipase activity. 340,000 tested, 0.059% active. HEK293T DAGLB membrane lysate, EnzChek fluorogenic substrate. AID 504411. inhibition, % at 5.17 µM. Q8NCG7; in the data active = inhibition above about 34%
PLCg1 inh: inhibitors of human phospholipase C gamma1 | AID 720700 | 370,000 tested, 0.84% active | purified PLC-gamma1, fluorogenic substrate, fluorescence | P19174 | inhibition, % at 12.2 µM; in the data active = inhibition above about 9.5%
sPLA2-III inh: Inhibits HGIII-sPLA2 liposome hydrolysis, primary screen. QFRET BODIPY PC-A2 liposome hydrolysis, fluorescence. inhibition, % at 12.2 µM. Q9NZ20. AID 743126. 370,000 tested, 0.56% active;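 active = inhibition above mean plus 3 SD of compounds lying within the high and low control bounds, cut at about 19% in these data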
Target sequence (Q9NZ20 whole entry, looked up): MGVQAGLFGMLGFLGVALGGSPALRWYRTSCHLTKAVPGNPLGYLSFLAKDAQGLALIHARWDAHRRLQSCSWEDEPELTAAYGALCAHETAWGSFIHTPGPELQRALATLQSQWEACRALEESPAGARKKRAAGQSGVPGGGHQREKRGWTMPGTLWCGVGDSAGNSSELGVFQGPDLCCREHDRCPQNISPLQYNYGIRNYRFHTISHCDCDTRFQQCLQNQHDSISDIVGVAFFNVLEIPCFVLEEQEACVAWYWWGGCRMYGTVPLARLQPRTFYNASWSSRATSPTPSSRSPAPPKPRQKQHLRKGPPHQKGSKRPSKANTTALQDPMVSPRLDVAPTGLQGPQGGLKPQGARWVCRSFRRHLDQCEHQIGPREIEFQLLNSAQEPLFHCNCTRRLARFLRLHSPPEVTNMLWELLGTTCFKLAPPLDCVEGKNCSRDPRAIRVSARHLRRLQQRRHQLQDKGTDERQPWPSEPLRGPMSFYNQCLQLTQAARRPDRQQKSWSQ
PLC-beta3 inh: PLC-beta3 (human) inhibition, primary screen; inhibition, % at 12.2 µM; 370,000 tested, 0.18% active; AID 720704; Purified PLC-beta3, fluorogenic substrate, fluorescence; Q01970; in the data active = inhibition above about 11%
sPLA2 confirm: human GIII-sPLA2 inhibition, confirmation | recombinant hGIII-sPLA2, BODIPY PC-A2 QFRET fluorescence | shares compounds with sPLA2-III inh | 2,000 tested, 34% active | inhibition, % at 12.2 µM;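 active = mean inhibition across triplicates above the hit cutoff set in the earlier primary screen, cut at about 19% in these data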
BODIPY interf: 535nm fluorescence interference, HGIII-sPLA2 counter-screen; inhibition, % at 12.2 µM; BODIPY FL product fluorescence interference, QFRET; 2,000 tested, 8.5% active; shares compounds with sPLA2-III inh;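 active = average inhibition above the solvent-only control mean plus 3 SD, cut at about 6% in these data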
BODIPY interf DR: interferes with 535nm fluorescence in dose response counter-screen | 240 tested, under 10 active | shares compounds with sPLA2-III inh | IC50, µM | BODIPY FL product fluorescence interference, cell-free;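 active = IC50 at or below 10 µM; inactive = IC50 above 10 µM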
A number is an active result; i = inactive; nt = no result given; ! = not confirmed by another sample.

SMILES	Tb MetRS inh	DAGLB inhibitor	PLCg1 inh	sPLA2-III inh	PLC-beta3 inh	sPLA2 confirm	BODIPY interf	others
FC(F)(F)c1ccccc1CN1CCCc2nc(-c3ccccc3)ccc21	nt	nt	i	26.7	i	i	i
CCOc1ccccc1N(CC(=O)Nc1ccc(S(=O)(=O)N2CCOCC2)cc1)S(=O)(=O)c1ccc(Cl)cc1	i	i	i	23	i	i	i
OC[C@@H]1CC[C@@H]2O[C@H](CCc3ccc(-c4ccc(F)cc4)cc3)[C@@H](n3cc(C4CC4)nn3)C[C@@H]2O1	nt	nt	i	i	i	nt	nt
Nc1ccc2nc(-c3ccc(Cl)cc3)[nH]c2c1	i	i	i	i	i	nt	nt
O=C(CC(=O)N/N=C/c1ccccc1O)NCc1cccnc1	i	i	i	19	i	i	i
CCC[C@@H](/C=C/C(=O)OC(C)(C)C)Sc1ccc(N)cc1	nt	nt	i	i	i	nt	nt
COc1cc(OC)cc(-c2nn[nH]n2)c1	i	i	i	20	i	i	i
CCCC(=O)NC(c1ccc(Cl)cc1)c1ccc2cccnc2c1O (stereo not given)	i	i	i	22	i	24	i
O=c1cc(C(F)(F)C(F)F)oc2ccccc12	i	i	i	24.8	i	i	i
COc1ccc(N2CCN(C(CNC(=O)C(=O)NCCC3=CCCCC3)c3ccco3)CC2)cc1 (stereo not given)	i	i	i	i	i	nt	nt
S=C1SC2(CCCCCC2)NC2=C1CCCCC2	i	i	i	19.4	i	24.9	i
CC(C)(C)c1csc(NNC(=O)c2ccc(Cl)cc2)n1	i	nt	i	34	i	45	i	BODIPY interf DR=i
O=c1cc(CO)occ1OCc1cccc(F)c1	i	i	i	i	i	nt	nt
CC1CN(Cc2ccccc2Cl)CC(C)O1 (stereo not given)	i	i	i	19	i	i	i
CC(C1CC1)N(Cc1ccccc1)C(=S)Nc1cccc(C(F)(F)F)c1 (stereo not given)	i	i	i	21	i	i	i
CC[C@H](C)[C@@H](CN[C@H](C)CNC)NCCC(c1ccccc1)c1ccccc1	i	i	i	26	i	i	i
COc1ccc(/C(C)=N/NC(=O)c2cccc(S(=O)(=O)N3CCCC3)c2)c(O)c1	i	i	i	35	i	24	i
CCN(CC)c1nc2c(c(=O)[nH]c(=O)n2C)n1Cc1ccccc1Cl	i	i	i	i	i	nt	nt
CC(C)(C)c1ccc(-c2cn(C[C@H](Cc3ccccc3)n3c(=O)c4ccccc4n3Cc3ccno3)nn2)cc1	nt	nt	i	i	i	nt	nt
Nc1ccc(N2CCN(c3cccc(Cl)c3)CC2)cc1	i	i	i	22.8	i	i	i
CCC[C@H](/C=C/C(=O)OC(C)(C)C)Sc1ccc(N)cc1	nt	nt	i	i	i	nt	nt
C=CCNc1cc(=O)n(Cc2ccccc2)c(=O)[nH]1	i	i	i	19	i	i	i
CCCCOc1ccc(CSC(=N)N)cc1Cl	i	i	i	54.2	i	32.0	i	BODIPY interf DR=i
Nc1ccc2c(c1)C(=O)c1cc(N)c(Cl)cc1-2	i	i	i	29.1	i	30.9	8.2
CC1=C(C(=O)Nc2ccccc2C)C(c2ccc(C)o2)C2=C(CCCC2=O)N1 (stereo not given)	i	i	i	i	i	nt	nt
SMILES	Tb MetRS inh	DAGLB inhibitor	PLCg1 inh	sPLA2-III inh	PLC-beta3 inh	sPLA2 confirm	BODIPY interf	others
Cc1c[nH]c2cccc(-c3c(Cl)cccc3Cl)c12	nt	nt	i	i	i	nt	nt
O=C(NNC(=S)Nc1ccccc1)c1cc(Br)ccc1Cl	i	i	i	33	i	28	6.1
O=C(C1CCN(c2ncnc3c2sc2cccc(F)c23)CC1)N1CCN(Cc2ccccc2)CC1	nt	nt	i	i	i	nt	nt
O=C1CCCN1c1nccs1	i	i	i	20	i	i	i
O=C(CNC(=S)N(Cc1ccccc1)Cc1cccnc1)NC1CC1	i	i	i	i	i	nt	nt
N/C(COc1cc(Cl)cc(Cl)c1)=N\O	i	i	i	21	i	i	i
COC(=O)[C@]12C[C@H](CC(=O)NCc3cccs3)C(=O)N(Cc3cccc4ccccc34)C1=C[C@H](C1CCCC1)O[C@@H]2C	nt	nt	i	i	i	nt	nt
CCc1ccc(OCCNc2cc(N3CCNC(C)C3)ccc2[N+](=O)[O-])cc1 (stereo not given)	i	i	i	26	i	i	i
CC(=O)Nc1ccc(-c2csc(N/N=C(/C)c3ccccc3)n2)cc1	i	i	i	i	i	nt	nt
CC(C)Oc1ccc(CC(=O)NNC(=S)Nc2ccccc2)cc1	i	i	i	29	i	30	i	BODIPY interf DR=i
c1ccc(N/N=C(\Cc2nc3ccccc3[nH]2)c2ccccc2)cc1	i	i	i	i	i	nt	nt
O=C(O)CCCNC(=O)C(c1ccccc1)c1ccccc1	i	i	i	20.9!	i	i	i
CC1CCCN(S(=O)(=O)c2cccc(C(=O)NCCCN3CCCC3=O)c2)C1 (stereo not given)	i	i	i	19.9	i	i	i
C[C@@H]1CCN(C2CC2)S(=O)(=O)c2c(cccc2N2CC[C@H](N(C)C)C2)O1	nt	nt	i	i	i	nt	nt
COc1ccccc1C(=O)Nc1ccnn1C1CCN(CCCC2CCCC2)CC1	i	i	i	i	i	nt	nt
O=C(Nc1ccc(F)cc1)OCc1cn(Cc2ccccc2C(F)(F)F)nn1	nt	nt	i	i	i	nt	nt
CCN=c1scc(C)n1/N=C/c1ccc(O)c(O)c1O	i	i	i	22	i	24	i
CN1CCC(=NNC(=O)C(=O)NC(C)(C)C)CC1	i	i	i	22	i	i	i
CC(=O)N1N=C(c2ccc(C(C)(C)C)cc2)OC1(C)C	i	i	i	20	i	i	i
Cc1cc(C)c2sc(NNC(=O)C3COc4ccccc4O3)nc2c1 (stereo not given)	i	i	i	28.2	i	31.2	i	BODIPY interf DR=i
CCOC(=O)[C@]12CCCC=C1N(Cc1ccc(OC)cc1)C(=O)[C@@H]2CC(=O)NCC12CC3CC(CC(C3)C1)C2	nt	nt	i	i	i	nt	nt
CCCCc1c(-c2ccccc2OC)ncn1Cc1cc(F)ccc1F	nt	nt	i	i	i	nt	nt
COc1cc(Br)c(/C=C/c2ccc3cccc(O)c3n2)cc1OC	i	i	i	i	i	nt	nt
COc1ccc(Cn2cc(CN3[C@H](C)COc4cc(Br)ccc4S3(=O)=O)nn2)cc1	nt	nt	i	i	i	nt	nt
O=C(c1ccc(-c2cc(O)c3ncccc3c2)cc1)N1CCNCC1	i	i	i	23	i	i	i
CC(C)C[C@@H]1COc2cc(N3CCOCC3)ccc2S(=O)(=O)N1	nt	nt	i	i	i	nt	nt
CCC(C)c1ccccc1OCCOCCN1CCCC1 (stereo not given)	i	i	i	20	i	i	i
CC1CCN(c2nc(-c3cccnc3)nc3scc(-c4ccccc4)c23)CC1	i	i	i	i	i	nt	nt
COc1ccc(NC(=S)NNC(=O)COc2ccc(Cl)cc2Cl)cc1	i	i	i	i	i	nt	nt

Screening data (PubChem)
